From the M2OR odorant receptor database

biological target: T1, OR10S1 (Homo sapiens) (UniProt Q8NGN2); conditions: stereoisomer not certain
T1 sequence (whole entry): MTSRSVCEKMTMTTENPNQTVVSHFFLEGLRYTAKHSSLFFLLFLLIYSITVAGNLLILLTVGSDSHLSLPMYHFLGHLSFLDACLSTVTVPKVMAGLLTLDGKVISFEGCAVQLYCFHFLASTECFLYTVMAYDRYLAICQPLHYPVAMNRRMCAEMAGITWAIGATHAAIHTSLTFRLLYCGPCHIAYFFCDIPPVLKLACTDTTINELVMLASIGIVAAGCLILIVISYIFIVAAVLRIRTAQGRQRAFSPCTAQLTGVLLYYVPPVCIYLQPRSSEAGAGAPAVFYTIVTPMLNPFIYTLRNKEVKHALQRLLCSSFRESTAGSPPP
Summary of the method: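 Values were gathered from published papers (main text and supplementary material), with extra details requested from the original authors when needed, and checked for typos and inconsistencies. Each receptor–molecule pair is called responsive (active) if the original authors judged the measured signal statistically different from baseline, and non-responsive (inactive) otherwise. Assay methods varied by source, often transient mammalian cell-line luciferase assays. Recorded details include cell line, G-protein, co-transfected protein and tags.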

Question: How did the “odorant receptor agonist call” value turn out when `CCCCOCC(C)O` (stereo not given) was run?
Answer: Its value is “inactive”.

Question: Which “odorant receptor agonist call” value does the source give for `CCCCCCCCCCCCCCCC(=O)OC` here?
Answer: The value was “inactive”.

Question: Which “odorant receptor agonist call” value does the source give for `CC(O)C(=O)[O-].[H+]` (stereo not given) here?
Answer: Its value is “inactive”.

Question: `O=c1ccc2ccccc2o1` was tested. Which “odorant receptor agonist call” value did it give?
Answer: Its value is “inactive”.

Question: How did the “odorant receptor agonist call” value turn out when `C=C1CCC2CC1C2(C)C` (stereo not given) was run?
Answer: Its value is “inactive”.

Question: For `CCCCCCCC(=O)OC`, which “odorant receptor agonist call” value is on record?
Answer: The value was “inactive”.

Question: With `CCCCCCCCCCCCCCCCCC(=O)OCC` as the molecule, how does the “odorant receptor agonist call” value read?
Answer: The value was “inactive”.

Question: `CC(C)=CCCC(C)=CCO` was tested. Which “odorant receptor agonist call” value did it give?
Answer: Its value is “active”.

Question: `Cc1ccc(C(C)C)cc1` was tested. Which “odorant receptor agonist call” value did it give?
Answer: The value was “inactive”.

Question: Which “odorant receptor agonist call” value does the source give for `CCCCCCCCCCCCCCCCCC(=O)[O-].[H+]` here?
Answer: Its value is “inactive”.

Question: `COc1ccc2[nH]cc(CCNC(C)=O)c2c1` was tested. Which “odorant receptor agonist call” value did it give?
Answer: Its value is “inactive”.

Question: `CCC(O)CC` was tested. Which “odorant receptor agonist call” value did it give?
Answer: Its value is “inactive”.

Question: `CCCCCCCCCCCCCC(=O)OC` was tested. Which “odorant receptor agonist call” value did it give?
Answer: The value was “inactive”.

Question: How did the “odorant receptor agonist call” value turn out when `CCCC(=O)CC` was run?
Answer: The value was “inactive”.

Question: With `CCCCCCCCCCCCCCCC(=O)OCC` as the molecule, how does the “odorant receptor agonist call” value read?
Answer: Its value is “inactive”.

Question: `CCCCCCCCCCCCCCCCCC(=O)OC` was tested. Which “odorant receptor agonist call” value did it give?
Answer: Its value is “inactive”.

Question: How did the “odorant receptor agonist call” value turn out when `CCC(=O)O` was run?
Answer: Its value is “inactive”.

Question: With `CCCCCCCCCCCC(=O)O` as the molecule, how does the “odorant receptor agonist call” value read?
Answer: Its value is “inactive”.

Question: With `CC(C=O)Cc1ccc(C(C)(C)C)cc1` (stereo not given) as the molecule, how does the “odorant receptor agonist call” value read?
Answer: The value was “active”.

Question: `C=C(C)C1CC=C(C)CC1` (stereo not given) was tested. Which “odorant receptor agonist call” value did it give?
Answer: Its value is “inactive”.

Question: `CC1=CCC2CC1C2(C)C` (stereo not given) was tested. Which “odorant receptor agonist call” value did it give?
Answer: Its value is “inactive”.

Question: `CCCCCCCCCCCCO` was tested. Which “odorant receptor agonist call” value did it give?
Answer: Its value is “active”.

Question: With `CCCCCCCCCCCCCCC(=O)O` as the molecule, how does the “odorant receptor agonist call” value read?
Answer: The value was “inactive”.

Question: For `CCCO`, which “odorant receptor agonist call” value is on record?
Answer: Its value is “inactive”.

Question: How did the “odorant receptor agonist call” value turn out when `CC(C)=CCCC(C)=CCCC(C)=CCO` was run?
Answer: The value was “inactive”.
